Results collected from several papers.
Protocols differ between the studies behind these lines.
Sample: plasma

CC(=O)O[C@@H]1CC[C@@]2(C)[C@@H](CC[C@]3(C)[C@@H]2C(=O)C=C2[C@@H]4[C@@H](C)[C@H](C)CC[C@]4(C)CC[C@]23C)[C@@]1(C)C(=O)O — AUC(0-inf) (female Wistar rat; oral; 1 mg/kg; single dose): 50200 ng·h/mL
C=CC(=O)N1CCC([C@@H]2CCNc3c(C(N)=O)c(-c4ccc(Oc5ccccc5)cc4)nn32)CC1 — AUC(0-inf) (Sprague-Dawley rat; oral; 16 mg/kg): 1460 ng·h/mL
C[C@@]12C[C@@]3(O)O[C@@H](O1)[C@]1(COC(=O)c4ccccc4)[C@H]3C[C@@]12O[C@@H]1O[C@H](CO)[C@@H](O)[C@H](O)[C@H]1O — AUC(0-inf) (male Sprague-Dawley rat; oral; 80 mg/kg): 4.33 ng·h/mL
CC[C@H](C)[C@H](NC(=O)[C@@H]1CCCN1C(=O)CNC(=O)[C@H](Cc1ccccc1)NC(=O)[C@H](CC(N)=O)NC(=O)[C@H](CC(N)=O)NC(=O)[C@H](CO)NC(=O)[C@H](CO)NC(=O)[C@H](Cc1c[nH]cn1)NC(=O)[C@H](CCCNC(=N)N)NC(=O)[C@H](CC(C)C)NC(=O)[C@H](Cc1ccccc1)NC(=O)[C@H](CCC(=O)O)NC(=O)[C@H](C)NC(=O)[C@H](CC(C)C)NC(=O)[C@H](CCCNC(=N)N)NC(=O)[C@H](CCC(N)=O)NC(=O)[C@@H](NC(=O)[C@H](C)NC(=O)[C@@H]1CSSC[C@H](NC(=O)[C@H](CCCCN)NC(=O)CC[C@H](NC(=O)CCCCCCCCCCCCCCCCCCC(=O)O)C(=O)O)C(=O)N[C@@H](CC(N)=O)C(=O)N[C@@H]([C@@H](C)O)C(=O)N[C@@H](C)C(=O)N[C@@H]([C@@H](C)O)C(=O)N1)[C@@H](C)O)C(=O)N[C@@H](CC(C)C)C(=O)N1CCC[C@H]1C(=O)N1CCC[C@H]1C(=O)N[C@H](C(=O)N[C@@H](CC(N)=O)C(=O)N[C@H](C(=O)NCC(=O)N[C@@H](CO)C(=O)N[C@@H](CC(N)=O)C(=O)N[C@H](C(=O)N1CCC[C@H]1C(N)=O)[C@@H](C)O)C(C)C)[C@@H](C)O — AUC(0-inf) (male Sprague-Dawley rat; subcutaneous; 30 nmol/kg; single dose): 5 µM·h
Cn1c(=O)c2[nH]cnc2n(C)c1=O — AUC(0-inf) (male Sprague-Dawley rat; intravenous; 22.5 mg/kg): 59400 ng·h/mL
COc1nc(-c2cccc(-c3ccccc3)c2C)ccc1CNCCNC(=O)CCCCCCCCCCC(=O)N1CCN(CCNC(=O)c2cc3c(=O)n4cccc(C)c4nc3n(CCc3cccs3)c2=N)CC1 — AUC(0-inf) (male Sprague-Dawley rat; oral; 40 mg/kg): 305 ng·h/mL
O=C1CCC(N2Cc3cc(C4CCN(Cc5ccccc5)CC4)ccc3C2=O)C(=O)N1 (stereo not drawn) — AUC(0-inf) (male Sprague-Dawley rat; intravenous; 1 mg/kg): 325 ng·h/mL
COc1ccc(N(Cc2csc(-c3ccccc3)n2)C(=O)CCCCCC(=O)NO)cc1 — AUC(0-inf) (female Sprague-Dawley rat; oral; 30 mg/kg): 32.4 ng·h/mL
CCN(CC)Cc1ccc2cc(COC(=O)Nc3ccc(C(=O)NO)cc3)ccc2c1 — AUC(0-inf) (male Sprague-Dawley rat; oral; 10 mg/kg): 8730 ng·h/mL
CONC(=O)c1cccc2c1cc(C)n2-c1nc2c(c(NCc3ccccc3)n1)CCCN2 — AUC(0-inf) (male Sprague-Dawley rat; intravenous; 1 mg/kg; single dose): 32.5 ng·h/mL
C[C@H]1Oc2cc(cnc2N)-c2c(nn(C)c2C#N)CN(C)C(=O)c2ccc(F)cc21 — AUC(0-inf) (Sprague-Dawley rat; intravenous; 1 mg/kg; single dose): 4470 ng·h/mL
COc1cc(-c2cc(C(C)=O)n3ccccc23)c(OC)cc1Cn1ccnc1 — AUC(0-inf) (male Sprague-Dawley rat; oral; 5 mg/kg): 2160 ng·h/mL
CCCc1nc2c(C)cc(-c3nc4ccccc4n3C)cc2n1Cc1ccc(-c2ccccc2C(=O)O)cc1 — AUC(0-inf) (male Sprague-Dawley rat; oral; 8 mg/kg; single dose): 1950 ng·h/mL
COc1ccc(-c2coc3cc(O)cc(O)c3c2=O)cc1 — AUC(0-inf) (rat; intravenous; 2 mg/kg): 683 ng·h/mL
Cc1nc(Nc2ncc(C(=O)Nc3c(C)cccc3Cl)s2)cc(N2CCN(CCO)CC2)n1 — AUC(0-inf) (male Sprague-Dawley rat; oral; 5 mg/kg; single dose): 0.199 µM·h
